BAP1 block: human BAP1 deubiquitinase inhibition; recombinant BAP1, Ub-AMC hydrolysis fluorescence kinetic; stronger effect = lower value; 72,000 compounds, 0.48% hits; AID 436; calls only at 20 µM; Q92560;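 active = activity remaining at or below 50% of control, provided the compound also passes the data quality filters; inactive = the rest, including low values that fail the filters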;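 note: 100% = DMSO wells rate and 0% = substrate alone blank rate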
D1 allo mod: D1 dopamine receptor (human) allosteric modulation; B-score at 10 µM; 58,000 compounds, 5.9% hits; HEK293 D1, CRE-luciferase, dopamine EC30 potentiation; actives deviate in either direction;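 active = luminescence count or its row- and column-corrected plate score outside the 99.7% band of the plate's sample wells, on either side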
M1 antagonist: M1 muscarinic receptor (rat) antagonism; B-score at 10 µM; CHO-M1 cells, Fluo-4 calcium, ACh EC80 antagonist mode; stronger effect = lower value; 64,000 compounds, 3.4% hits; P08482;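 active = calcium fluorescence response, raw or row-and-column corrected B-score, differing from the plate sample mean either way at a set confidence level, mostly lower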
HEK293 NFkB inh: inhibitors of the PMA/ionomycin-induced NF-kB reporter in HEK293 cells. inhibition, % at 3 µM. HEK-293 NF-kB luciferase reporter, luminescence. AID 465. 62,000 compounds, 0.21% hits;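 active = inhibition above the mean of all tested compounds plus 3 SD, cut at about 40% in these data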;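 note: 0% = stimulated DMSO wells and 100% = 10 µM reference inhibitor 5653914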
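Material: HEK-293 cells with stable firefly luciferase reporter driven by four HIV NF-kB elements / Also added: PMA plus ionomycin mix as NF-kB-activating stimulus / Compound dosing: 3 µM once, 0.30% DMSO / Times: 1 h pretreatment, 16 h stimulation, 37 °C / Signal: luminescence / Evaluation: per-plate % inhibition versus controls / Benchmarks: DMSO and 10 µM reference inhibitor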
M1 ag: activates the M1 muscarinic receptor; B-score at 10 µM; 64,000 compounds, 3% hits; AID 626; CHO-M1 cells, Fluo-4 calcium fluorescence, agonist mode; stronger effect = higher value;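 active = fluorescence rise, raw or as B-score row- and column-corrected plate score, outside the 99.7% band of its plate's samples, either direction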
DAT uptake mod: changed human dopamine transporter uptake under cocaine IC80 | Q01959 | LLC-PK1 hDAT cells, [14C]-dopamine uptake with cocaine IC80; actives deviate in either direction | B-score at 10 µM | 110,000 compounds, 1.3% hits | AID 449768;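 active = Z score or B-score, a plate-position-corrected score, falls beyond the plate's 99.7% confidence bounds, in either direction; inactive = both scores lie inside the 99.7% bounds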;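 note: scored against the spread of the other compound wells on the same plate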
Target sequence (Q01959 whole entry, looked up): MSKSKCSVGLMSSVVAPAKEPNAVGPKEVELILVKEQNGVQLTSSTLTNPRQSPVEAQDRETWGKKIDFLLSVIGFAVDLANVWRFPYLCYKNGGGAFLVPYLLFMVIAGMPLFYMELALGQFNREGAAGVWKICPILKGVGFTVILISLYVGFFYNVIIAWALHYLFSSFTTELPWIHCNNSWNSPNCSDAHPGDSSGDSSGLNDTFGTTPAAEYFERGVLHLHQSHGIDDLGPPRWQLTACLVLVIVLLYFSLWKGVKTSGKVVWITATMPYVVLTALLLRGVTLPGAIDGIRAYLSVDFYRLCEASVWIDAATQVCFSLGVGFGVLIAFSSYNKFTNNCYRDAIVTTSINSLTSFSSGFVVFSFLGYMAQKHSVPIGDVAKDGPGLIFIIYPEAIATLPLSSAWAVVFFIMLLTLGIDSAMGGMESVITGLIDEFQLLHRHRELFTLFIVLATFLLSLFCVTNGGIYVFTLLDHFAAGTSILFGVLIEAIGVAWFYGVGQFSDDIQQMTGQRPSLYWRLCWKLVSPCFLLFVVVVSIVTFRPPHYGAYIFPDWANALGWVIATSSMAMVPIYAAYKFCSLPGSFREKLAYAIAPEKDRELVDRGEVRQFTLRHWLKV
M1 agonist conf: confirmation of rat M1 muscarinic receptor agonists. CHO-M1 cells, Fluo-4 calcium fluorescence, agonist mode; actives lie on both sides. AID 1488. 1,700 compounds, 19% hits. shares compounds with M1 ag. fluorescence change (max-min) at 10 µM;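 active = fluorescence change differs from the solvent-only DMSO control mean at a set confidence level in both duplicate runs; inconclusive = differs from solvent-only control mean in just one of two runs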;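 note: an EC20 dose of acetylcholine follows compound addition during the same imaging run; raw fluorescence intensity difference in instrument units with no normalization to controls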
M4 agonist ctr: counter-screen for M1 agonists: activity at rat M4 receptor. shares compounds with M1 ag. CHO M4/Gqi5 cells, Fluo-4 calcium fluorescence, agonist mode; actives lie on both sides. fluorescence change (max-min) at 10 µM. 1,700 compounds, 9% hits;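 active = fluorescence change differing from the plate's solvent-only control wells at 99.7% confidence in both duplicates, whether higher or lower; inconclusive = differs from solvent controls in only one of two duplicates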
* hit, by the source's call; i = inactive; ? = inconclusive; . = no result given. A selection: hits, their analogues and other compounds. The true share with any hit is near 7.2%.

SMILES	BAP1 block	D1 allo mod	M1 antagonist	HEK293 NFkB inh	M1 ag	DAT uptake mod	M1 agonist conf	M4 agonist ctr
CCOC(=O)c1oc2ccc(CNC3CCCCC3)c(Cl)c2c1C	.	.	.	.	.	0.581	.	.
CCCCOc1ccc(C(=O)Nc2ccncc2)cc1	i	-2.95	-3.69*	9.3	10.9*	-0.837	-17	?
CC(N=c1ccccn1C(=O)Nc1ccc(Cl)cc1)c1ccco1 (stereo not given)	i	-2.44	-0.945	-5.7	4.03*	-1.81	-30.2*	?
NS(=O)(=O)c1ccc(NC(=O)C23CC4CC(CC(C4)C2)C3)cc1	i	.	.	.	.	.	.	.
CCOC(=O)CNC(=O)CSc1ncnc2c1cnn2-c1ccc(C)cc1	i	-3.27	0.000357	13.1	-2.17*	-0.458	5.29	-18.8
CCN1C(=O)/C(=C\N2CCCc3ccccc32)SC1=S	i	-0.235	1.36	8.7	-0.206	0.924	.	.
CC(=O)Nc1c2c3c(cccc3n(C)c1=O)C(=O)c1ccccc1-2	i	0.0863	-0.365	26.6	9.43*	-0.000137	67.9*	?
COc1cc(OC)cc(C(C(=O)NCc2ccccc2)N(Cc2ccco2)C(=O)c2ccno2)c1 (stereo not given)	i	.	-0.303	10.4	7.11*	-0.922	-14.3	?
COc1ccc(CN(Cc2cc3cccc(C)c3[nH]c2=O)C(=O)N(C)C)cc1	i	-0.682	-1	14.4	3.54*	-0.0592	-16.3	-48.8
CCOC(=O)N1CCC(NCCNC(=O)c2ccc(Cl)cc2)CC1	i	-0.374	-0.875	9.2	18.2*	-0.0077	115*	1.44
Cc1ccc(Cn2c(=N)c(C(=O)NCc3ccco3)cc3c(=O)n4ccccc4nc32)cc1	.	-1.32	-2.27	9.5	-1.19	.	.	.
C=CCOC(=O)C1=C(C)NC2=C(C(=O)CCC2)C1c1ccccc1OCCCC (stereo not given)	i	.	.	.	.	.	.	.
COCCCn1c(C(C)C)nc2oc3cc(OC)ccc3c(=O)c2c1=O	i	-0.0473	1.81	-2.5	13.3*	-0.791	-10.1	-23.3
Cc1c(C(=O)Nc2ccc(Cl)cc2)c2ccccn2c1C(=O)c1ccc([N+](=O)[O-])cc1	.	.	.	.	.	0.343	.	.
CCOC(=O)c1cc2c(=O)n3cccc(C)c3nc2n(Cc2ccco2)c1=NC(=O)c1cccnc1	i	2.78	-0.901	23.2	39.9*	0.442	180*	44.3
COc1ccc(-n2nc3ccc(NC(=O)COc4ccc(Br)cc4)cc3n2)cc1	i	.	.	.	.	.	.	.
O=C(Nc1ccc(Cc2ccncc2)cc1)c1ccc(S(=O)(=O)N2CCOCC2)cc1	i	0.26	-2.55*	25.8	12.6*	-0.156	-17.4	?
CCn1cc(C(=O)Nc2cccc(C(=O)OC)c2)c(=O)c2ccc(C)nc21	i	0.175	-0.382	18.5	-0.188	1.59	.	.

Screening data from PubChem BioAssay.
